High-throughput results (PubChem BioAssay)
Rin1 Abl inh: inhibitors of Rin1-Abl protein binding, primary screen, biochemical, TR-FRET; Tyrosine-protein kinase ABL1 (Homo sapiens) + Ras and Rab interactor 1 (Homo sapiens), …; inhibition, % at 7.35 µM; 0.4% of 360,000 active; AID 588664, 2011; in the data active = inhibition above about 5%, passing the limit was not always enough
PG9 Ab binder: binders of HIV-1 gp120 antibody PG9, primary screen, biochemical, TR-FRET; HIV-1 gp120 / PG9 antibody interaction; TR-FRET gp120-PG9 antibody binding; inhibition, % at 6.7 µM; 0.43% of 360,000 active; in the data active = inhibition above about 8.5%
TbMetRS inhib: T. brucei MetRS inhibitors, primary screen, biochemical, luminescence. inhibition, % at 11.9 µM. AID 624268, 2012. purified T. brucei MetRS, ATP depletion, Kinase-Glo luminescence. 0.4% of 360,000 active;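 active = inhibition above a per-plate cutoff of the control wells' mean inhibition plus 3 SD, cut at about 5.5% in these data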;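 note: 0% = DMSO wells median and 100% = median of wells with control inhibitor compound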
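Material: parasite MetRS enzyme / Replication: singlicate, one well per compound / Signal: luminescence of leftover ATP / Schedule: 2 h aminoacylation at 25 °C after 15 min preincubation / Medium: HEPES-MgCl2-KCl buffer plus DTT, spermine, BSA, pyrophosphatase / Doses: 11.9 µM single point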
Rev-erbA mod: modulators of Rev-erb alpha DNA binding, primary screen, biochemical, FITC-DNA, fluorescence polarization, uHTS; Nuclear receptor subfamily 1 group D member 1 (Homo sapiens), P20393; Rev-erbα–FITC-DNA binding, 90 min; activity, % at 10 µM; 0.79% of 370,000 active;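 active = activity above about 14%, limit read from the data; passing the limit was not always enough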;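 note: 0% = DMSO wells with 35 nM protein and 100% = DMSO wells with 750 nM protein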
Target sequence (P20393 whole entry, looked up): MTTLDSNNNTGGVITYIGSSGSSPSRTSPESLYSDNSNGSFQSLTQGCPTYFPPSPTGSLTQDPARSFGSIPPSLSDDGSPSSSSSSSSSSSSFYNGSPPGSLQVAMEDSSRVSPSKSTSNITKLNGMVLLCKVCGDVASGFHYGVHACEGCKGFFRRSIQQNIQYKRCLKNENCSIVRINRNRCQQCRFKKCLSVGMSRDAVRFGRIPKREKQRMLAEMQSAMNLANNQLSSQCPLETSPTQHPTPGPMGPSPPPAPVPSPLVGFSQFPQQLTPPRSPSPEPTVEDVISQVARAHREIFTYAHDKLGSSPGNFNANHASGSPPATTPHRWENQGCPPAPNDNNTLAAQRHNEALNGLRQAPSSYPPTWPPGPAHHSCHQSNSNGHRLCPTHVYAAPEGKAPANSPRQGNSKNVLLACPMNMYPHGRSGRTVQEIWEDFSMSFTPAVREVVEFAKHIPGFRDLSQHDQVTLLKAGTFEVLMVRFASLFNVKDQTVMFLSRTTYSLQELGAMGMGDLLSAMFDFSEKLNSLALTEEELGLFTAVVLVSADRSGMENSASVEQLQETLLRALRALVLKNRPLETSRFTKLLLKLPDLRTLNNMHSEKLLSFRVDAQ
Tb MetRS conf: T. brucei MetRS inhibitors, confirmation, biochemical, luminescence; shares compounds with TbMetRS inhib; T. brucei MetRS enzyme, luminescence (ATP depletion); inhibition, % at 11.9 µM; 93% of 1,400 active; in the data active = inhibition above about 7%
Jurkat tox: Jurkat T cell cytotoxicity, cytotoxicity control for T. brucei MetRS inhibitor project, luminescence, high throughput; shares compounds with TbMetRS inhib; inhibition, % at 8.3 µM; 12% of 1,400 active; AID 624413, 2012; Jurkat cells viability, ATP luminescence; in the data active = inhibition above about 15%;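 note: 0% = vehicle and 100% = reference inhibitor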
TbMetRS FP orth: T. brucei MetRS inhibitors, orthogonal assay for T. brucei MetRS inhibitor project, biochemical, fluorescence polarization. purified T. brucei MetRS. AID 651607, 2012. 44% of 1,400 active. shares compounds with TbMetRS inhib. inhibition, % at 11.9 µM; in the data active = inhibition above about 17%;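 note: 0% = vehicle wells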
* marks the source's active call; other numbers are inactive results; / = not tested or not shown. Most compounds without a hit are left out; they make up all but 1.8% or so of the library.

SMILES | Rin1 Abl inh | PG9 Ab binder | TbMetRS inhib | Rev-erbA mod | Tb MetRS conf | Jurkat tox | TbMetRS FP orth
CC(=O)Nc1ccc(NC(=O)CNC(=O)c2sc3ccccc3c2Cl)cc1 | -1.4 | -0.3 | -0.1 | -6.9 | / | / | /
COc1cccc(C(=O)N[C@H](C(=O)N2CCC[C@H]2C(=O)NCCc2ccccc2Cl)c2ccccc2)c1 | / | 2.0 | / | 2.8 | / | / | /
COc1ccc(S(=O)(=O)N2CCOCC2)cc1NC(=O)CN1C(=O)NC2(CCCC2)C1=O | 1.7 | -0.9 | -0.1 | -7.0 | / | / | /
COc1ccc(CCC2=NCCN2C(CC(C)C)c2nc3ccccc3[nH]2)cc1 (configuration not stated) | 0.9 | 0.1 | 12.4* | -0.7 | 19.9* | 6.8 | 5.3
COC(=O)[C@]12C[C@H](CC(=O)NCc3ccc(C)o3)C(=O)N(CCC3=CCCCC3)C1=C[C@H](COCc1ccccc1)O[C@@H]2C | / | 0.5 | / | -4.6 | / | / | /
COc1cc(CNCc2ccccn2)ccc1OCc1ccc(Cl)cc1Cl | -3.4 | -1.0 | 9.9* | 3.2 | 17.4* | 14.6 | 12.4
Cc1ccc(NS(=O)(=O)c2c(C)[nH]c(C)c2C(=O)N2CCCCC2)c(Cl)c1 | -1.9 | 0.4 | 8.4* | -3.2 | 21.0* | 3.0 | 6.8
O=C(NNC(=O)c1cc(-c2ccc(Cl)c(Cl)c2)nc2ccccc12)Nc1ccccc1 | -1.3 | -0.5 | 45.1* | 1.9 | 93.9* | 2.2 | 80.9*
CN(CC(=O)Nc1ccc(Cl)cc1)C(=O)CCc1c[nH]c2ccccc12 | -3.0 | -0.2 | 33.8* | 0.5 | 54.5* | 0.1 | 23.0*
O=C(Nc1ccccc1Cl)N(Cc1nc2ccccc2c(=O)[nH]1)Cc1cccs1 | -0.9 | 0.2 | -1.4 | 7.9 | / | / | /
CCC(=O)c1cn(CC(=O)Nc2c(C)cccc2C)c2ccccc12 | 2.9 | 3.8 | -0.4 | -2.8 | / | / | /
COc1cccc(C(C[N+](=O)[O-])c2c(C)[nH]n(-c3ccccc3)c2=O)c1 (configuration not stated) | 3.2 | -4.4 | 0.1 | 5.1 | / | / | /
Cc1ccc(-c2cc(C(F)F)n3ncc(C(=O)Nc4c(C)nn(Cc5c(Cl)cccc5Cl)c4C)c3n2)cc1 | 0.4 | -2.9 | 0.0 | -2.0 | / | / | /
COc1ccc(NC(=O)CC2C(=O)N(c3ccccc3)C(=O)N2CCc2cccs2)cc1 (configuration not stated) | -2.8 | -0.7 | 32.3* | -2.0 | 46.0* | -1.5 | 23.7*
C=CCn1c(SCC(=O)Nc2cc(C)on2)nc2sc3c(c2c1=O)CCCC3 | -0.1 | 3.8 | -0.3 | 18.6 | / | / | /
CC(=O)Oc1ccc(/C=C(\NC(=O)c2cccc(Br)c2)C(=O)Nc2ccc(C(=O)O)cc2)cc1 | 1.0 | -2.0 | 6.2* | 0.4 | 12.0* | -2.0 | 10.2
C=CCN1C(=O)[C@H](CC(=O)N2CCCCC2)[C@@]2(C(=O)OCC)CCCC=C12 | / | / | / | 2.6 | / | / | /
Cc1c(NS(=O)(=O)c2cccc(C(=O)NCc3cccc(Cl)c3)c2)c(=O)n(-c2ccccc2)n1C | 4.7 | -1.2 | 17.8* | 3.8 | 42.6* | 6.5 | 27.3*
C=CCNC(=S)NNC(=O)c1ccc(=O)n(Cc2ccc(Cl)cc2Cl)c1 | -0.1 | -2.5 | 34.5* | -2.6 | 43.9* | 6.0 | 32.5*
CCCCCCCCC1=NCCc2c1[nH]c1ccccc21 | -2.9 | -2.5 | 49.4* | -3.4 | 70.4* | 32.7* | 47.3*
COc1ccc(C2/C(=C(/O)c3ccc(C)cc3)C(=O)C(=O)N2c2ccccn2)cc1OC (configuration not stated) | 1.8 | 0.1 | 1.3 | 1.6 | / | / | /
Clc1ccccc1OCc1nn2c(-c3ccncc3)nnc2s1 | 5.1 | 0.6 | -0.1 | 3.8 | / | / | /
COC(=O)c1sc(-c2ccc(Cl)cc2)cc1NC(=O)CSCC(=O)O | 1.7 | 1.6 | 20.1* | -5.4 | 33.2* | -6.9 | 23.8*
Cc1ccc(-c2cnc(C(O)c3ccc(Cl)c(Cl)c3)[nH]2)cc1 (configuration not stated) | -1.0 | 0.3 | 9.4* | 0.6 | 36.6* | -9.5 | 14.3
COc1cccc(CN(C)C(=O)C2CSC3(C)CCC(=O)N23)c1OC (configuration not stated) | -0.1 | 0.1 | -0.2 | -4.4 | / | / | /
SMILES | Rin1 Abl inh | PG9 Ab binder | TbMetRS inhib | Rev-erbA mod | Tb MetRS conf | Jurkat tox | TbMetRS FP orth
CCOC(=O)N1CCN(CC(=O)Nc2cccc(Br)c2)CC1 | -3.4 | -0.2 | -0.1 | 2.7 | / | / | /
Fc1ccccc1NC(=S)NCCc1cccc(Cl)c1 | 3.1 | -1.1 | 6.0* | 3.4 | 17.1* | 5.8 | 8.9
O=C1CCCC(=NNC(=O)c2cc3ccccc3cc2O)C1 | 0.9 | / | 5.9* | / | 24.4* | 0.8 | 13.7
Cc1cccc(NC(=O)CCc2nc3sc4c(c3c(=O)[nH]2)CCCC4)n1 | 0.8 | 0.7 | -0.5 | -9.0 | / | / | /
COc1cc2c(=O)n(CCC(=O)NCC3CCCO3)c(=O)n(CC(=O)Nc3ccc(C)cc3)c2cc1OC (configuration not stated) | 1.4 | -0.3 | -0.6 | -2.4 | / | / | /
CCCC[C@H]1C2CC(OC(=O)Nc3ccccc3C)C(C2)[C@H]2CCCCN21 (some centres not stated) | / | / | / | 3.5 | / | / | /
CCN(C(=O)CSc1nnc(COc2ccccc2F)n1N)c1c(N)n(Cc2ccccc2)c(=O)[nH]c1=O | 4.7 | -0.5 | -0.5 | -1.3 | / | / | /
Cc1csc(NC(=O)CSc2nc3sc(C)c(C)c3c(=O)[nH]2)n1 | 2.4 | 5.4 | -1.2 | 2.2 | / | / | /
O=C(Nc1ccn(CCCNCC2CCCCC2)c(=O)n1)OCc1ccccc1 | -0.4 | -1.1 | -0.4 | 12.2 | / | / | /
CC(CNC(=S)Nc1cc(F)cc(F)c1)CSc1ccc(Cl)cc1 (configuration not stated) | 1.0 | 1.1 | 12.8* | -0.8 | 24.8* | 2.2 | 27.5*
CCCc1c(NC(=O)Nc2ccc(F)cc2)cnn1-c1ccccc1 | -1.5 | 1.9 | 7.1* | -6.8 | 17.2* | -6.7 | 8.4
CCCCOc1ccc(C(=O)NCC(=O)NCC(c2ccc(F)cc2)N2CCOCC2)cc1 (configuration not stated) | -0.6 | 2.5 | -0.4 | 0.6 | / | / | /
COc1cccc(-c2cnc(C(O)c3cc(F)cc(Cl)c3)[nH]2)c1 (configuration not stated) | 2.2 | -0.9 | 19.6* | 3.8 | 40.1* | 0.1 | 18.4*
CCC(C)N1C(=O)CCC1C(=O)N1CCN(c2ccc(F)cc2)CC1 (configuration not stated) | -4.6 | -0.4 | -0.3 | -2.3 | / | / | /
CC(CCC(=O)O)[C@H]1CCC2C3C(=O)C[C@@H]4CC(=O)CC[C@]4(C)C3CC(=O)[C@@]21C (some centres not stated) | / | / | / | 2.7 | / | / | /
O=C(Nc1ccc(C(=O)O)cc1)/C(=C\C=C\c1ccccc1)NC(=O)c1ccc(Br)cc1 | -0.9 | -2.3 | 21.3* | -3.9 | 39.6* | 1.2 | 38.8*
Cc1ccc(C(=O)Nn2c(O)c(C=C3N=c4ccccc4=N3)sc2=S)cc1 | 2.0 | -4.3 | 7.5* | 2.2 | 14.1* | 7.0 | 18.4*
O=C(NCCCc1ccccc1)[C@H](Cc1c[nH]c2ccccc12)NC1(C(=O)NCCc2c[nH]c3ccccc23)CCC1 | / | / | / | -4.9 | / | / | /
NC(=S)NNc1cc(Cl)cc(Cl)c1 | 3.0 | -0.6 | 8.1* | -0.8 | 17.6* | 1.0 | 9.9
